Data from ChEMBL document CHEMBL1131236, “Antitumor agents. 185. Synthesis and biological evaluation of tridemethylthiocolchicine analogues as novel topoisomerase II inhibitors” (J Med Chem, 1998).
In brackets after ≈: the same amount, converted by molar mass.

Key:
[1] = molecular target: T1, DNA topoisomerase II (Homo sapiens, UniProt P11388+Q02880); experiment: (§1) In vitro activity against mammalian topoisomerase II measured as ATP-dependent unknotting of P4 DNA compared to enzyme and DNA control; type: protein assay
Method in brief: (§2)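 Topo II inhibition read as ATP-dependent unknotting of P4 DNA, compared with enzyme-only and DNA-only control reactions.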

[2] = system: CAKI-1; experiment: In vitro growth inhibition of CAKI-1, Kidney carcinoma; type: functional, cell-based; conditions: Homo sapiens
Method in brief: (§3)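 Human tumor lines screened in-house: KB, A549, MCF-7, CAKI-1 and SK-MEL-2. Read-out was SRB staining with absorbance at 562 nm.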

[3] = system: KB; experiment: In vitro growth inhibition of KB, epidermoid carcinoma of the nasopharynx.; type: functional, cell-based; conditions: Homo sapiens; method in brief: as §3
[4] = system: SK-MEL-2; experiment: In vitro growth inhibition of SK-MEL-2, malignant melanoma.; type: functional, cell-based; conditions: Homo sapiens; method in brief: as §3
[5] = system: CAKI-1; experiment: In vitro percent inhibition of CAKI-1, Kidney carcinoma; type: functional, Homo sapiens; parameters: concentration or dose not given beside the values
[6] = system: A549; experiment: In vitro percent inhibition of A549, lung carcinoma.; type: functional, Homo sapiens
[7] = system: MCF7; experiment: (§4) In vitro growth inhibition of MCF-7, breast adenocarcinoma.; type: functional, Homo sapiens; method in brief: as §3
[8] = molecular target: T1, DNA topoisomerase II; experiment: In vitro inhibitory activity at 100 uM against topoisomerase II measured as ATP-dependent unknotting of P4 DNA compared to enzyme and DNA control.; type: protein assay
[9] = molecular target: T2, DNA topoisomerase 1 (Homo sapiens) (UniProt P11387); experiment: In vitro inhibitory activity at 100 uM against topoisomerase I measured as ATP-independent relaxation of supercoiled plasmid DNA compared to enzyme and DNA control.
T2 sequence (whole entry): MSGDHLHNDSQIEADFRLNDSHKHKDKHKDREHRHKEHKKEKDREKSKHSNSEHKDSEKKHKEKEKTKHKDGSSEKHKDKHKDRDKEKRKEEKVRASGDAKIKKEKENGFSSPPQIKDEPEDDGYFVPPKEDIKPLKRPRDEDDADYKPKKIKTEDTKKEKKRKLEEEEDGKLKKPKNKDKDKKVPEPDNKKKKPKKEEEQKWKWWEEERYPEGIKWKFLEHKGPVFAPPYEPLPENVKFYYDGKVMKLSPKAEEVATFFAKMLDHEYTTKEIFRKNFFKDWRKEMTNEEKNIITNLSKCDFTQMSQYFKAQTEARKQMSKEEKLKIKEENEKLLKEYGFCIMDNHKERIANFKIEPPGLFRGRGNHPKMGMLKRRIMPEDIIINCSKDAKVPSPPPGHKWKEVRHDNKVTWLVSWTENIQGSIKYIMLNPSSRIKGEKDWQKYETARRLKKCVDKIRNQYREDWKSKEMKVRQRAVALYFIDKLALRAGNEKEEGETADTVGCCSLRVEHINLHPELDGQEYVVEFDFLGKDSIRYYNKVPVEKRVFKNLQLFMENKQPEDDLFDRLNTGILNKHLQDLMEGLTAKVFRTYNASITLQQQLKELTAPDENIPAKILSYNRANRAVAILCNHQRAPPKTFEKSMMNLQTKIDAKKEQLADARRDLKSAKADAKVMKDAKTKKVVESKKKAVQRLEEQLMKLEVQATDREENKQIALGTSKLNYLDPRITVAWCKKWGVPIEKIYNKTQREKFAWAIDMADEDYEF

[10] = system: MCF7; experiment: as §4; type: functional, cell-based; conditions: Homo sapiens; method in brief: as §3
[11] = system: A549; experiment: In vitro growth inhibition of A549, lung carcinoma.; type: functional, cell-based; conditions: Homo sapiens; method in brief: as §3
[12] = molecular target: Tubulin; type: protein-complex assay
[13] = system: CAKI-1; experiment: In vitro percent inhibition of growth of CAKI-1, Kidney carcinoma; type: functional, Homo sapiens
[14] = system: SK-MEL-2; experiment: In vitro growth inhibition of SK-MEL-2, malignant melanoma; type: functional, cell-based; conditions: Homo sapiens; method in brief: as §3
[15] = molecular target: T2, DNA topoisomerase 1 (Homo sapiens); experiment: In vitro inhibition against topoisomerase I activity Measured as ATP independent relaxation of supercoiled plasmid DNA compared to enzyme and DNA control reaction relative to Camptothecin (100 uM)
Method in brief: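 Topo I inhibition read as ATP-independent relaxation of supercoiled plasmid DNA, compared with enzyme and DNA control reactions. Camptothecin at 100 μM was the positive control.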

[16] = system: SK-MEL-2; experiment: In vitro percent inhibition of growth of SK-MEL-2, malignant melanoma; type: functional, Homo sapiens
[17] = molecular target: T1, DNA topoisomerase II; experiment: as §1; type: protein assay; conditions: concentration not given here; method in brief: as §2
[18] = system: A549; experiment: In vitro growth inhibition of A549, lung carcinoma; type: functional, cell-based; conditions: Homo sapiens; method in brief: as §3
[19] = system: MCF7; experiment: In vitro percent inhibition of MCF-7, breast adenocarcinoma.; type: functional, Homo sapiens
[20] = system: A549; experiment: In vitro percent inhibition of A549, lung carcinoma; type: functional, Homo sapiens
[21] = system: KB; experiment: In vitro growth inhibition of KB, epidermoid carcinoma of the nasopharynx; type: functional, cell-based; conditions: Homo sapiens; method in brief: as §3
[22] = system: SK-MEL-2; experiment: In vitro percent inhibition of SK-MEL-2 cells, malignant melanoma.; type: functional, Homo sapiens; parameters: concentration or dose not given beside the values
[23] = system: KB; experiment: In vitro epidermoid carcinoma of the nasopharynx; type: functional, Homo sapiens; method in brief: as §3

COc1c(O)c(O)cc2c1-c1ccc(SC)c(=O)cc1[C@@H](NC(C)=O)CC2
IC50 [1]: 38 µM

CCC(=O)Oc1cc2c(c(OC(=O)CC)c1OC(=O)CC)-c1ccc(SC)c(=O)cc1[C@@H](NC(=O)c1ccc([N+](=O)[O-])cc1)CC2
EC50 [2]: > 25.9 µg/mL | EC50 [3]: 12.3 µg/mL (≈ 19 µM) | EC50 [4]: 12.9 µg/mL (≈ 19.9 µM) | Inhibition [5]: 16% | Inhibition [6]: 29% | Inhibition [7]: 40% | inhibition [8]: 0% | inhibition [9]: 0% | EC50 [10]: > 12.9 µg/mL | EC50 [11]: > 25.9 µg/mL | IC50 [12]: > 40 µM

CSc1ccc2c(cc1=O)[C@@H](NC(=O)C13CC4CC(CC(C4)C1)C3)CCc1cc(O)c(O)c(O)c1-2
inhibition [8]: 0% | inhibition [9]: 0% | IC50 [12]: > 40 µM

CSc1ccc2c(cc1=O)[C@@H](NC(=O)c1ccc(NC(=O)C34CCC(C)(C(=O)O3)C4(C)C)cc1)CCc1cc(O)c(O)c(O)c1-2 (some centres not stated)
inhibition [8]: 0% | inhibition [9]: 0% | IC50 [12]: > 40 µM

CSc1ccc2c(cc1=O)[C@@H](NC(=O)C13CCC(C)(C(=O)O1)C3(C)C)CCc1cc(O)c(O)c(O)c1-2 (some centres not stated)
inhibition [8]: 0% | inhibition [9]: 0% | IC50 [12]: > 40 µM

COC(=O)Oc1cc2c(c(OC(=O)OC)c1OC(=O)OC)-c1ccc(SC)c(=O)cc1[C@@H](NC(=O)c1ccc([N+](=O)[O-])cc1)CC2
EC50 [2]: > 26.2 µg/mL | EC50 [3]: 6.5 µg/mL (≈ 9.93 µM) | Inhibition [13]: 38% | EC50 [14]: > 26.2 µg/mL | inhibition [15]: 0% | Inhibition [16]: 44% | EC50 [10]: 13.1 µg/mL (≈ 20 µM) | inhibition [17]: 0% | EC50 [11]: 24.2 µg/mL (≈ 37 µM) | IC50 [12]: > 40 µM

COc1cc2c(c(O)c1O)-c1ccc(SC)c(=O)cc1[C@@H](NC(C)=O)CC2
IC50 [1]: > 150 µM

CSc1ccc2c(cc1=O)[C@@H](NC(=O)c1ccc([N+](=O)[O-])cc1)CCc1cc(OC(=O)C(C)C)c(OC(=O)C(C)C)c(OC(=O)C(C)C)c1-2
EC50 [2]: > 27.6 µg/mL | EC50 [3]: 25.5 µg/mL (≈ 36.9 µM) | EC50 [4]: 27.6 µg/mL (≈ 40 µM) | EC50 [18]: > 27.6 µg/mL | Inhibition [5]: 17% | inhibition [8]: 0% | inhibition [9]: 0% | EC50 [10]: > 27.6 µg/mL | Inhibition [19]: 43% | Inhibition [20]: 19% | IC50 [12]: > 40 µM

CSc1ccc2c(cc1=O)[C@@H](NC(=O)c1ccc(Cl)cc1)CCc1cc(O)c(O)c(O)c1-2
inhibition [8]: 100% | inhibition [9]: 0% | IC50 [12]: > 40 µM

CSc1ccc2c(cc1=O)[C@@H](NC(C)=O)CCc1cc(O)c(O)c(O)c1-2
IC50 [1]: 9 µM | Inhibition [5]: 22% | EC50 [21]: > 17.8 µg/mL | Inhibition [22]: 0% | EC50 [10]: 13.6 µg/mL (≈ 36.4 µM) | Inhibition [23]: 0%

CSc1ccc2c(cc1=O)[C@@H](NC(=O)c1ccc(N)cc1)CCc1cc(O)c(O)c(O)c1-2
inhibition [8]: 100% | inhibition [9]: 0%

CSc1ccc2c(cc1=O)[C@@H](NC(=O)c1cccc([N+](=O)[O-])c1)CCc1cc(O)c(O)c(O)c1-2
inhibition [8]: 100% | inhibition [9]: 0% | IC50 [12]: > 40 µM
